# XiGFP reactiv – activators of inactive X chromosome reactivation, primary screen, imaging, XiGFP fibroblasts, GFP high-content imaging, set 2. XiGFP mouse fibroblasts, % GFP-positive cells imaging, 3 d; cells co-treated with 5-aza-dC sensitizer; scaled so ellipticine positive control = 100%. activation, % at 7.58 µM. hit rate 0.055% among 360,000. AID 743238, 2013;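 active = mean normalized replicate activation at least 10% and every replicate at or above 10%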;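 also: 0% = median of on-plate neutral control wells and 100% = ellipticine 6 µM median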
#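 System: 68-5-11 XiGFP fibroblast line | Buffer or medium: DMEM containing 5-aza-dC | Compound: Single point | Times: Compounds 3 days, fix/stain 15 min at room temperature | Benchmarks: Positive control ellipticine, 6 µM final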
# RAD52 anneal inh – RAD52 DNA annealing inhibitors, primary screen, biochemical, FRET, single point, set 2. recombinant RAD52 DNA annealing, FRET fluorescence. hit rate 0.46% among 360,000. inhibition, % at 18.7 µM;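 active = every replicate showing at least 50% inhibition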
# RAD54 inh – inhibitors of human RAD54 branch migration, primary screen, biochemical, fluorescence, single point; inhibition, % at 10.4 µM; hit rate 0.14% among 360,000; DNA repair and recombination protein RAD54-like (Homo sapiens), Q92698; RAD54 Holliday junction branch migration, FAM/BHQ fluorescence;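 active = mean normalized replicate activity at least 40 and at least half of replicates scoring 40 or more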;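 also: 0% = median of neutral control wells and 100% = median of positive control wells; inhibitors cause a drop in the FAM fluorescence signal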
# Casp6 inh – human caspase-6 inhibitors, primary screen, biochemical, VEID-R110 fluorescence, single point, set 2; AID 686996, 2013; hit rate 0.53% among 350,000; purified caspase-6, Z-VEID-R110 cleavage fluorescence; inhibition, % at 12.5 µM;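 active = mean inhibition across replicates at least about 35%, with every replicate also reaching that limit, limit read from the data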;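 also: 0% = median of neutral control wells and 100% = no fluorescence left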
# S100A4 inh HTS – inhibitors of S100A4-myosin IIA peptide binding, primary screen, biochemical, fluorescence polarization, TAMRA-MyoIIA peptide; Protein S100-A4 (Homo sapiens), P26447; AID 652163, 2013; hit rate 0.14% among 360,000; inhibition, % at 10.7 µM;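 active = mean inhibition of at least 70% across replicates, with every replicate also reaching that level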
# Target sequence (P26447 whole entry, looked up): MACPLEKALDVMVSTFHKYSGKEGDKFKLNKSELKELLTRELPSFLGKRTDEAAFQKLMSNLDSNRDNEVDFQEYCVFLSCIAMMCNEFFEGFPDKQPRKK
#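 assay system = human S100A4 monomer with TAMRA-labelled myosin IIA peptide | also added = labelled myosin peptide probe, 5 nM | incubation = 5 min between mix addition and reading | control set = DMSO and TFP controls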
# AF4-AF9 inh – inhibitors of AF4 peptide binding to AF9, primary screen, biochemical, AlphaScreen, biotin-AF4 peptide, FLAG-AF9, single point. inhibition, % at 10 µM. hit rate 0.47% among 350,000. Protein AF-9 (Homo sapiens), P42568. AID 651704, 2012;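 active = every replicate reaching a set inhibition limit, whatever the replicate mean, cut at about 25% in these data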;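 also: 0% = plate neutral control median and 100% = total signal loss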
# CASP1 counter – human caspase-1 inhibitors, dose response, selectivity assay for caspase-6 inhibitor project, biochemical, Z-YVAD-R110 fluorescence, cherry-pick, set 2 | shares compounds with Casp6 inh | purified caspase-1, Z-YVAD-R110 cleavage fluorescence | activity change, negative = inhibition, % at 35 µM | 100 tested, under 10 active | AID 743289, 2014;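 active = compounds lowering fluorescence whose fitted half-maximal concentration is no more than twice their top tested dose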
# * = called active by the depositor; . = no result shown. Shown are actives, neighbours in structure and some others; about 1.3% of the full set was active somewhere.
SMILES,XiGFP reactiv,RAD52 anneal inh,RAD54 inh,Casp6 inh,S100A4 inh HTS,AF4-AF9 inh,CASP1 counter
C[C@H](NC(=O)C[C@H]1C[C@H]2c3cc(NC(=O)C4CCC4)ccc3O[C@H]2[C@@H](CO)O1)c1ccccc1,0,-9,11,-1,25,1,.
COCCN(C(=O)COC(=O)c1cc2c(s1)CCC2)c1c(N)n(Cc2ccccc2)c(=O)[nH]c1=O,0,-25,-5,80*,-9,-13,-1
C[C@@H]1CCCCO[C@H](CN(C)C(=O)c2ccccc2)[C@H](C)CN([C@@H](C)CO)C(=O)c2cc(NC(=O)c3ccccc3)ccc2O1,0,-8,-5,0,-6,5,.
COc1ccc(CN(C)C[C@@H]2Oc3ccc(NC(=O)Nc4ccc(OC)cc4)cc3C(=O)N([C@H](C)CO)C[C@@H]2C)cc1,0,12,-2,1,-13,4,.
C/C(CC(=O)N1CCCC1)=N\NC(=O)c1cc2ccccc2cc1O,.,3,.,39*,-2,-8,13

# From PubChem
